Legend:
[1] = tested on: Human immunodeficiency virus 1; assay: Antiviral activity against X4 tropic HIV1 HXB2 infected in human TZM-bl cells pretreated with virus for 30 mins followed by 3 days incubation with cells by luciferase reporter gene based single cycle infection assay; type: functional, cell-based
In short: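 TZM-bl cells (1 x 10^4/well) were cultured overnight at 37 °C. HXB2-Env pseudovirus was preincubated 30 min with graded compound concentrations, then added to the cells for 3 days. Cells were washed and lysed, and luciferase was read. IC50 came from percent inhibition.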

[2] = tested on: Human immunodeficiency virus 1; assay: Antiviral activity against HIV1 3B infected in human MT2 cells assessed as inhibition of p24 antigen production pretreated with virus for 30 mins followed by 4 days incubation with cells by sandwich ELISA based multicycle infection assay; type: functional, cell-based
In short: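 MT-2 cells were infected with HIV-1 IIIB at 100 TCID50 and preincubated 30 min with graded compound concentrations. Medium was replaced next day. Supernatants were collected 4 days post-infection, lysed with equal volume 5% Triton X-100, and p24 was measured by sandwich ELISA. IC50 came from percent inhibition of p24.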

[3] = (§1) Cytotoxicity against human MT2 cells incubated for 4 days by XTT assay; type: cell-based; conditions: MT2 cells
In short: (§2)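 Run alongside the MT-2 multicycle infection assay. Compound at graded concentrations mixed with an equal volume of MT-2 cells (10^5 cells/ml). Medium replaced next day and culture continued four days.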

[4] = (§3) Cytotoxicity against human TZM-bl cells incubated for 3 days by XTT assay; type: cell-based; conditions: TZM-bl cells
In short: (§4)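 TZM-bl cells, 1 x 10^4/well, cultured overnight at 37 °C. Compounds added at graded concentrations for three days.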

MT2 = assay: as §1; type: cell-based; conditions: mt2, 96 h, 96 h; in short: as §2
TZM = assay: as §3; type: cell-based; conditions: tzm, 72 h; in short: as §4
[5] = Human immunodeficiency virus 1, HXB2, TZM-bl
[6] = Human immunodeficiency virus 1, 3B, MT2

Compound	IC50 [1, 5]	IC50 [2, 6]	CC50 at 96 h [3]	CC50 at 72 h [4]	IC50 [1]	IC50 [2]	CC50 (MT2)	CC50 (TZM)
Cc1nc(C(CN(C)C)NC(=O)c2ccc(-c3ccc(Cl)c(F)c3)[nH]2)sc1CO (stereo in doubt; 45A)	16.7 µM	> 20 µM	> 40 µM	> 40 µM				
Cc1nc(C(CN(C)C)NC(=O)c2ccc(-c3ccc(Cl)c(F)c3)[nH]2)sc1CO (stereo in doubt; 45B)					19 µM	19.2 µM		
Cc1nc(C(CCN)NC(=O)c2ccc(-c3ccc(F)c(Cl)c3)[nH]2)sc1CO (stereo in doubt; 62A)	6.6 µM	7.8 µM	25.1 µM	25.5 µM				
Cc1nc(C(CCN)NC(=O)c2ccc(-c3ccc(F)c(Cl)c3)[nH]2)sc1CO (stereo in doubt; 62B)					8 µM	9.3 µM	24.9 µM	24.5 µM
Cc1cc(-c2ccc(C(=O)NC(CCN)c3nc(C)c(CO)s3)[nH]2)ccc1F (stereo in doubt; 63A)	5.7 µM	1.8 µM	35.8 µM	33 µM				
Cc1cc(-c2ccc(C(=O)NC(CCN)c3nc(C)c(CO)s3)[nH]2)ccc1F (stereo in doubt; 63B)					7.8 µM	3 µM	34.7 µM	38.2 µM
CNCCC(NC(=O)c1ccc(-c2cccc(Cl)c2)[nH]1)c1nc(C)c(CO)s1 (stereo in doubt; 64A)	6.3 µM	7.8 µM	25.1 µM	23 µM				
CNCCC(NC(=O)c1ccc(-c2ccc(F)c(Cl)c2)[nH]1)c1nc(C)c(CO)s1 (stereo in doubt; 65A)		3.9 µM	22.6 µM	22 µM	1.5 µM			
CNCCC(NC(=O)c1ccc(-c2ccc(F)c(Cl)c2)[nH]1)c1nc(C)c(CO)s1 (stereo in doubt; 65B)					4.6 µM	5.7 µM	24.2 µM	22.3 µM
CNCCC(NC(=O)c1ccc(-c2ccc(F)c(C)c2)[nH]1)c1nc(C)c(CO)s1 (stereo in doubt; 66A)	4.1 µM	4.1 µM	25.9 µM	38.9 µM				
CNCCC(NC(=O)c1ccc(-c2ccc(F)c(C)c2)[nH]1)c1nc(C)c(CO)s1 (stereo in doubt; 66B)					4.9 µM	5 µM	25.3 µM	36.4 µM
Cc1nc(C(CCN(C)C)NC(=O)c2ccc(-c3cccc(Cl)c3)[nH]2)sc1CO (stereo in doubt; 67A)	10.4 µM	13.8 µM	26 µM	29.4 µM				
Cc1nc(C(CCN(C)C)NC(=O)c2ccc(-c3ccc(F)c(Cl)c3)[nH]2)sc1CO (stereo in doubt; 68A)	1.5 µM	3.7 µM	19.1 µM	21.3 µM				
Cc1nc(C(CCN(C)C)NC(=O)c2ccc(-c3ccc(F)c(Cl)c3)[nH]2)sc1CO (stereo in doubt; 68B)					1.8 µM	4.4 µM	22 µM	22 µM
Cc1cc(-c2ccc(C(=O)NC(CCN(C)C)c3nc(C)c(CO)s3)[nH]2)ccc1F (stereo in doubt; 69A)		2.1 µM	25.1 µM	23.7 µM	1.9 µM			
NCC(NC(=O)c1ccc(-c2ccc(Cl)cc2)[nH]1)c1ncc(CO)s1 (stereo in doubt; 81A)	1.3 µM	1.4 µM	35.6 µM	38 µM				
NCC(NC(=O)c1ccc(-c2ccc(Cl)c(F)c2)[nH]1)c1ncc(CO)s1 (stereo in doubt; 82A)	1.1 µM	0.94 µM	32 µM	37.4 µM				
Cc1ccc(-c2ccc(C(=O)NC(CN)c3ncc(CO)s3)[nH]2)cc1F (stereo in doubt; 83A)			35.2 µM	39.2 µM		1.6 µM		
NCC(NC(=O)c1ccc(-c2cc(F)c(Cl)c(F)c2)[nH]1)c1ncc(CO)s1 (stereo in doubt; 84B)						0.97 µM	17.4 µM	20.6 µM
CNCC(NC(=O)c1ccc(-c2ccc(Cl)c(F)c2)[nH]1)c1ncc(CO)s1 (stereo in doubt; 86A)	1.4 µM	3.9 µM	18.4 µM	17.4 µM				
CNCC(NC(=O)c1ccc(-c2ccc(C)c(F)c2)[nH]1)c1ncc(CO)s1 (stereo in doubt; 87A)	2 µM		26.6 µM	22.3 µM		4.4 µM		
CNCC(NC(=O)c1ccc(-c2cc(F)c(Cl)c(F)c2)[nH]1)c1ncc(CO)s1 (stereo in doubt; 88A)	0.36 µM	0.36 µM	14 µM	10.4 µM				
CNCC(NC(=O)c1ccc(-c2cc(F)c(Cl)c(F)c2)[nH]1)c1ncc(CO)s1 (stereo in doubt; 88B)					0.42 µM		11.9 µM	13.9 µM
